{"source": "paper PMC4007056", "about": "(Molecular cancer therapeutics, 2014)", "key": {"[1]": {"tested_on": "i.c. HIFko tumor derived cell suspension", "assay": "ex vivo binding of individual phage to tumor-derived cell suspension", "type": "cell-based, mouse", "conditions": "cell suspension from tumor containing brain relative to normal brain"}, "[2]": {"tested_on": "intracranial HIFko tumors", "assay": "in vivo homing of intravenously injected phage", "parameters": "species or system mouse", "conditions": "intravenous injection; compared to control phage; mean of three experiments", "how_it_was_run": "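T7Select415-1 phage displaying the peptide were injected into the tail vein of mice bearing intracranial HIFko tumors and circulated 15 min. Tissues were excised and phage recovered and amplified in E. coli BLT5615. Non-recombinant control phage was injected into a separate mouse, and homing was expressed relative to it. Mean of three experiments, ±SEM.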"}, "[3]": {"tested_on": "tumors derived from VEGF-expressing HIFko cells", "assay": "in vivo homing of fluorescein-conjugated peptide, VEGF-expressing HIFko tumors", "parameters": "species or system mouse", "conditions": "fluorescein-conjugated peptide i.v., 60 min; i.c. tumors", "how_it_was_run": "(§1)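 Athymic female Balb/c nu-nu mice (4–6 wk) with intracranial tumors, used 10–21 days after inoculation. Fluorescein-labelled peptide (100 µM, 100 µl/animal) was injected into the tail vein and circulated 60 min. Mice were perfused through the […] and tumors excised. Frozen sections (5–10 µm) were stained with rabbit anti-FITC, anti-PECAM-1 for vessels and DAPI, then examined by fluorescence microscopy.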"}, "[4]": {"tested_on": "intracranial U87MG human glioma", "assay": "in vivo homing of fluorescein-conjugated peptide, i.c. U87MG glioma", "parameters": "species or system mouse", "conditions": "fluorescein-conjugated peptide i.v., 60 min", "how_it_was_run": "as §1"}, "[5]": {"tested_on": "rat BT4C glioma xenografts", "assay": "in vivo homing of fluorescein-conjugated peptide, BT4C glioma", "parameters": "species or system mouse", "conditions": "fluorescein-conjugated peptide i.v., 60 min", "how_it_was_run": "as §1"}, "[6]": {"tested_on": "subcutaneous tumors established from the HIFko cells", "assay": "in vivo homing of fluorescein-conjugated peptide, subcutaneous HIFko tumors", "parameters": "species or system mouse", "conditions": "fluorescein-conjugated peptide i.v., 60 min", "how_it_was_run": "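Athymic female Balb/c nu-nu mice (4–6 wk) were grafted subcutaneously on the abdominal side with 5×10^6 HIFko cells. Fluorescein-labelled peptide was given intravenously and circulated one hour. Frozen tissue sections (5–10 µm) were stained with rabbit anti-FITC antibody, Alexa-conjugated secondary antibody and DAPI, then viewed by fluorescence microscopy.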"}, "[7]": {"tested_on": "orthotopic MDA-MB-231 human breast cancer xenografts", "assay": "in vivo homing of fluorescein-conjugated peptide, MDA-MB-231 xenografts", "parameters": "species or system mouse", "conditions": "fluorescein-conjugated peptide i.v., 60 min", "how_it_was_run": "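Athymic female Balb/c nu-nu mice (4–6 wk) bearing xenografts received fluorescein-labelled peptide intravenously, circulated one hour. Frozen sections (5–10 µm) were stained with rabbit anti-FITC and anti-PECAM-1 antibodies, Alexa-conjugated secondaries and DAPI, then examined under a fluorescence microscope.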"}, "[8]": {"tested_on": "i.c. tumors derived from MDGI expressing U87MG cells", "type": "in vivo, mouse", "conditions": "MDGI expressing versus control U87MG tumors; fluorescein-conjugated peptide i.v."}, "[9]": {"tested_on": "intracranial HIFko tumors", "assay": "treatment of intracranial HIFko tumor-bearing mice with targeted Cbl", "type": "in vivo, mouse", "how_it_was_run": "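Athymic female Balb/c nu-nu mice (4–6 wks) bearing intracranial HIFko tumours were randomised to groups of 4 from day 5 post-implantation. They received i.v. PBS, peptide–drug conjugate (5 mg/kg), or free drug at the same molar amount, every second day. Body weight was monitored, and mice were sacrificed once weight loss exceeded 10%.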"}}}
{"substance": "CGLSGLGVA [phage 36]", "values": [{"measurement": "brain tumor to normal brain ratio of ex vivo phage binding", "setting": "[1]", "result": "over 80"}, {"measurement": "accumulation in other organs (liver, kidney, lung, normal brain)", "setting": "[2]", "result": "negligible accumulation"}]}
{"substance": "CSESGLGVA [phage 34]", "values": [{"measurement": "brain tumor to normal brain ratio of ex vivo phage binding", "setting": "[1]", "result": "about 13"}]}
{"substance": "H-ACGLSGLGVA-NH2 [CooP]", "values": [{"measurement": "homing to tumors derived from VEGF-expressing HIFko cells", "setting": "[3]", "result": "did not home"}, {"measurement": "homing to intracranial U87MG human glioma", "setting": "[4]", "result": "homed"}, {"measurement": "homing to rat BT4C glioma xenografts", "setting": "[5]", "result": "homed"}, {"measurement": "homing to subcutaneous HIFko tumors", "setting": "[6]", "result": "did not home"}, {"measurement": "homing to MDA-MB-231 human breast cancer xenografts", "setting": "[7]", "result": "No CooP peptide was detected"}, {"measurement": "effect of MDGI-expression on peptide homing to i.c. U87MG tumors", "setting": "[8]", "result": "substantially increased"}]}
{"substance": "NH2-CGLSGLGVAGGMVRRFLVTLRIRRACGPPRVRVK(^εCbl)-CONH2 [CooP-CPP-Cbl]", "values": [{"measurement": "signs of tumor burden", "setting": "[9]; 5 mg/kg i.v. every second day from d5", "result": "did not show any signs of tumor burden"}, {"measurement": "body weight course", "setting": "[9]; 5 mg/kg i.v. every second day from d5, 4 mice/group", "result": "gained weight"}, {"measurement": "life span of the animals", "setting": "[9]; 5 mg/kg i.v. every second day from d5, versus saline and free Cbl", "result": "prolonged the life span"}, {"measurement": "size of the primary tumor versus control groups", "setting": "[9]; 5 mg/kg i.v. every second day, four sections/animal", "result": "no difference"}]}
